Measured values: ChEMBL document CHEMBL1154414, “In vitro and in vivo activities of T-705 against arenavirus and bunyavirus infections” (Antimicrob Agents Chemother, 2007)

Columns and labels:
[1] = test system: Pichinde virus; assay: Antiviral activity against Pichinde virus An 4763 infected Syrian golden hamster assessed as mean serum ALT levels at 15 mg/kg, po twice daily for 7 days administered 4 hrs before viral-challenge measured on day 7 of viral infection; assay type: functional
[2] = test system: Punta Toro virus; assay: Antiviral activity against 50 PFU Punta Toro virus Adames infected C57BL/6 mouse assessed as animals with detectable virus level in liver at 10 mg/kg, po twice daily administered 24 hrs post viral challenge measured on day 3 of viral infection; assay type: functional
Outline: (§1)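 T-705 was suspended in 0.4% carboxymethylcellulose and given by oral gavage twice daily. Mice were infected subcutaneously with PTV. Five mice per group (10 placebo) were sacrificed on day 3 or 4. Liver homogenate or serum was serially diluted onto triplicate LLC-MK2 monolayers, and CPE was read at 6–8 days. The detection limit was 2.8 log10 CCID50 per 0.1 g liver or 0.1 ml serum.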

[3] = test system: Sandfly fever Naples virus; assay: Antiviral activity against Sandfly fever Naples virus assessed as reduction of 1 log10 unit viral titer yields after 3 to 5 days; assay type: functional
[4] = test system: Punta Toro virus; assay: Antiviral activity against 500 PFU Punta Toro virus Adames infected C57BL/6 mouse assessed as mean day of death at 30 mg/kg, po twice daily for 5 days administered 4 hrs before viral challenge; assay type: functional
Outline: (§2)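 Groups of 15 mice (25–30 placebo) were inoculated subcutaneously with PTV. Drug in 0.4% carboxymethylcellulose was given by oral gavage twice daily.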

[5] = test system: Punta Toro virus; assay: Antiviral activity against 500 PFU Punta Toro virus Adames infected C57BL/6 mouse assessed as animals with detectable virus level in liver at 30 mg/kg, po twice daily administered 4 hrs before viral challenge measured on day 3 of viral infection; assay type: functional; outline: as §1
[6] = test system: Pichinde virus; assay: Antiviral activity against Pichinde virus An 4763 infected Syrian golden hamster assessed as mean day of death at 50 mg/kg, po twice daily for 7 days administered 24 hrs post viral-challenge; assay type: functional
Outline: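 Groups of 15 hamsters (placebo 25-30) were challenged intraperitoneally (bilateral, 65 PFU) and dosed twice daily by oral gavage in 0.4% CMC for 5 to 7 days.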

[7] = test system: Punta Toro virus; assay: Antiviral activity against 500 PFU Punta Toro virus Adames infected C57BL/6 mouse assessed as mean serum ALT levels at 200 mg/kg, po twice daily administered 4 hrs before viral challenge measured on day 4 of viral infection; assay type: functional
Outline: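 Subcutaneous PTV infection was followed by oral gavage twice daily with drug suspended in 0.4% CMC. Serum was collected from 5 sacrificed mice per group (10 placebo) on day 3 or 4. ALT activity was measured by kinetic assay, and sham-infected mice set the baselines.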

[8] = test system: Punta Toro virus; assay: Antiviral activity against 500 PFU Punta Toro virus Adames infected C57BL/6 mouse assessed as mean viral titer per 0.1 mL of serum at 200 mg/kg, po twice daily administered 4 hrs before viral challenge measured on day 4 of viral infection; assay type: functional
Outline: (§3)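 Mice were infected subcutaneously with PTV and dosed by oral gavage twice daily; 5 per group (10 placebo) were killed on day 3 or 4. Liver homogenate or serum was serially diluted onto triplicate LLC-MK2 monolayers, and CPE was read 6–8 days later. 50% endpoints gave log10 CCID50 per 0.1 g liver or 0.1 ml serum. Detection range was 2.8–9.5; undetectable samples were assigned <2.8.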

[9] = test system: La Crosse virus; assay: Antiviral activity against La Crosse virus assessed as inhibition of virus-induced visual cytopathic effect after 3 to 5 days; assay type: functional, organism-based
Outline: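 Virus diluted in 2% FBS medium was added with half-log drug dilutions at infection. Plates were incubated at 37°C, 5% CO2, until maximal CPE in infected controls, then scored visually 3–5 days post-infection. EC50 was derived by regression analysis.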

[10] = test system: Junin virus; assay: Antiviral activity against Junin virus Candid-1 assessed as reduction of 1 log10 unit viral titer yields after 7 to 8 days; assay type: functional; details: Mammarenavirus juninense
[11] = test system: Punta Toro virus; assay: Antiviral activity against Punta Toro virus Adames infected Syrian golden hamster assessed as mean serum ALT levels at 15 mg/kg, po twice daily administered 4 hrs before viral challenge measured on day 4 of viral infection; assay type: functional
[12] = test system: Pichinde virus; assay: Antiviral activity against Pichinde virus An 4763 assessed as reduction of 1 log10 unit viral titer yields after 7 to 8 days; assay type: functional
[13] = test system: Pichinde virus; assay: Antiviral activity against Pichinde virus An 4763 infected Syrian golden hamster assessed as mean viral titer per 0.1 g of liver at 40 mg/kg, po twice daily for 7 days administered 4 hrs before viral-challenge measured on day 7 of viral infection; assay type: functional
Outline: (§4)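 Hamsters (groups of 15, placebo 25-30) were dosed orally by gavage twice daily (drug suspended in 0.4% CMC) after bilateral intraperitoneal challenge with 65 PFU. Five per group were killed on day 7. Liver homogenate or serum was serially diluted onto triplicate B-SC-1 wells, CPE was read at 6-8 days, and the 50% endpoint was taken. Range was 2.8-9.5 log10 CCID50/0.1 g or 0.1 ml, with undetectable assigned <2.8.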

[14] = test system: Punta Toro virus; assay: Antiviral activity against 500 PFU Punta Toro virus Adames infected C57BL/6 mouse assessed as animals with detectable virus level in liver at 25 mg/kg, po twice daily administered 4 hrs before viral challenge measured on day 4 of viral infection; assay type: functional; outline: as §1
[15] = test system: Influenza A virus; assay: Antiviral activity against influenza A virus; assay type: functional, organism-based
[16] = test system: Punta Toro virus; assay: Antiviral activity against 500 PFU Punta Toro virus Adames infected C57BL/6 mouse assessed as mean viral titer per 0.1 mL of serum at 100 mg/kg, po twice daily administered 4 hrs before viral challenge measured on day 4 of viral infection; assay type: functional; outline: as §3
[17] = test system: Rift Valley fever virus; assay: Antiviral activity against Rift Valley fever virus MP-12 assessed as reduction of 1 log10 unit viral titer yields after 3 to 5 days; assay type: functional
[18] = test system: Enterovirus C; assay: Antiviral activity against Poliovirus; assay type: functional, organism-based
[19] = test system: Pichinde virus; assay: Antiviral activity against Pichinde virus An 4763 infected Syrian golden hamster assessed as animals with detectable virus level in serum at 50 mg/kg, po twice daily for 7 days administered 24 hrs post viral-challenge measured on day 7 of viral infection; assay type: functional; outline: as §4
[20] = test system: Punta Toro virus; assay: Antiviral activity against 500 PFU Punta Toro virus Adames infected C57BL/6 mouse assessed as mean viral titer per 0.1 mL of serum at 10 mg/kg, po twice daily administered 4 hrs before viral challenge measured on day 3 of viral infection; assay type: functional; outline: as §3
[21] = test system: Punta Toro virus; assay: Antiviral activity against 50 PFU Punta Toro virus Adames infected C57BL/6 mouse assessed as mean day of death at 10 mg/kg, po twice daily for 5 days administered 24 hrs post viral challenge; assay type: functional; outline: as §2
[22] = test system: Pichinde virus; assay: Antiviral activity against Pichinde virus An 4763 infected Syrian golden hamster assessed as mean viral titer per 0.1 mL of serum at 50 mg/kg, po twice daily for 7 days administered 72 hrs post viral-challenge measured on day 7 of viral infection; assay type: functional; outline: as §4
[23] = test system: Punta Toro virus; assay: Antiviral activity against Punta Toro virus Adames infected Syrian golden hamster assessed as mean serum ALT levels at 60 mg/kg, po twice daily administered 4 hrs before viral challenge measured on day 4 of viral infection; assay type: functional
[24] = test system: Punta Toro virus; assay: Antiviral activity against 5000 PFU Punta Toro virus Adames infected C57BL/6 mouse assessed as mean day of death at 10 mg/kg, po twice daily for 5 days administered 24 hrs post viral challenge; assay type: functional
Outline: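 PTV was inoculated subcutaneously into mice in groups of 15 (25–30 placebo). Dosing was by oral gavage twice daily for 5–7 days, with T-705 suspended in 0.4% CMC and ribavirin in saline. Remaining animals were observed 21–28 days for survival and day of death. Test doses had first been checked for tolerance in uninfected animals.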

Structure (SMILES) | Activity [2] | Activity [6] | EC50 [9] | log10CCID50 [13] | Activity [19] | Activity [21] | log10CCID50 [22] | Activity [24] | also measured
NC(=O)c1nc(F)cnc1O [FAVIPIRAVIR] | 0% | >21 days | 32 µM | <3.2 | 80% | 5.8 days | 6.6 | 4.4 days | Activity [1]: 1220 IU/L; EC90 [3]: 3 µM; Activity [4]: >21 days; Activity [5]: 0%; Activity [7]: 37 IU/L; log10CCID50 [8]: <2.8; EC90 [10]: 7 µM; Activity [11]: 204 IU/L; EC90 [12]: 19 µM; Activity [14]: 0%; EC50 [15]: 0.083 µM; log10CCID50 [16]: <2.8; EC90 [17]: 6 µM; EC50 [18]: 31 µM; log10CCID50 [20]: 6.2; Activity [23]: 17 IU/L
NC(=O)c1ncn([C@@H]2O[C@H](CO)[C@@H](O)[C@H]2O)n1 [RIBAVIRIN] | 40% | >21 days | 70 µM | <3.2 | 40% | 5.3 days | 6 | 4 days | –
